High-throughput results from PubChem.
GSIS activator = GLuc luminescence reporter in INS-1E cells, primary screen for activators of glucose-dependent secretion of insulin; INS-1E GLuc reporter insulin secretion, 2-3 h; activation, % at 16.6 µM; 0.61% of 370,000 active;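 active = lowest replicate activation of at least 40%, so every replicate reaches that level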;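 also: 0% = median of neutral control wells and 100% = median of IBMX positive control wells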
PGC1a acetyl inh = PGC1a acetylation modulation, inhibitor mode; 0.17% of 350,000 active; AID 651687; U2OS PGC1a acetylation, AlphaScreen anti-acetyl-lysine; with virally co-expressed GCN5 acetyltransferase; inhibition, % at 15.6 µM;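 active = every replicate shows inhibition of at least 40%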;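 also: 0% = neutral control wells and 100% = positive control wells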
MLL AF4-AF9 inh = inhibitors of human MLL-AF4/AF9 interaction. P42568. AlphaScreen, biotin-AF4 peptide binding to FLAG-AF9. inhibition, % at 10 µM. 0.47% of 350,000 active;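 active = every replicate reaching a set inhibition limit, whatever the replicate mean, cut at about 25% in these data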;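 also: 0% = plate neutral control median and 100% = total signal loss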
Target sequence (P42568 whole entry, looked up): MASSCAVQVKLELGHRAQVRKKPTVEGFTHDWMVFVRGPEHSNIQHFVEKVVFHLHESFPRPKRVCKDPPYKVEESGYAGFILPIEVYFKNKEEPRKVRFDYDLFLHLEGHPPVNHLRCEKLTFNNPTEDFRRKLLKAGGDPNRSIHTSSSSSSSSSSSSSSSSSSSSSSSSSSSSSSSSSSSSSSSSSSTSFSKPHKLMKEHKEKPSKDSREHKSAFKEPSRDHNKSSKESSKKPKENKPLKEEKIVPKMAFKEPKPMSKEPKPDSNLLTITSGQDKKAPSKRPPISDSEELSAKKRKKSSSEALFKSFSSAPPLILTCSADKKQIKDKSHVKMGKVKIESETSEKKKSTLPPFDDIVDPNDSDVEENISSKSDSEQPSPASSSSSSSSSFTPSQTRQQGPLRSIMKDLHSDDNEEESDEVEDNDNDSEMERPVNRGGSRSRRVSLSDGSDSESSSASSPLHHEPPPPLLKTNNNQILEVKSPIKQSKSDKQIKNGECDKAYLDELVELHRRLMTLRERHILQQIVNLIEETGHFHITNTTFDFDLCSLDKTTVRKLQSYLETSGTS
EWS-Fli block = EWS/Fli transcriptional activity inhibition. 0.67% of 350,000 active. inhibition, % at 12.6 µM. A673 NR0B1-luciferase reporter, viability-normalised. AID 651661;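 active = mean inhibition of at least 50% after viability correction, with every replicate also passing that limit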;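 also: firefly luciferase signal divided by Alamar Blue viability fluorescence both relative to DMSO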
PAX8 inh HTS = PAX8 transcriptional activity inhibition; inhibition, % at 12.6 µM; 1.2% of 360,000 active; RMG-I TPO-luciferase reporter, SteadyGlo, 24 h;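 active = mean replicate inhibition at least 60% with every replicate also reaching 60%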;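 also: luciferase light reporting Pax8 driven TPO promoter activity; plate controls were median of neutral control wells for no effect and mitoxantrone controls for full effect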
XiGFP reactiv = X-chromosome reactivation activator; XiGFP mouse fibroblasts, % GFP-positive cells imaging, 3 d; cells co-treated with 5-aza-dC sensitizer; scaled so ellipticine positive control = 100%; activation, % at 7.58 µM; 0.055% of 360,000 active;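 active = mean normalized replicate activation at least 10% and every replicate at or above 10%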;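 also: 0% = median of on-plate neutral control wells and 100% = ellipticine 6 µM median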
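System: XiGFP fibroblasts, SV40-immortalized. Medium: DMEM plus 5-aza-dC sensitizer. Doses: single point. Timing: 3 d treatment, 15 min room-temperature fixation. Control set: ellipticine 6 µM.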
DNA binding = small molecule DNA binding by fluorescence polarization. salmon sperm DNA acridine orange fluorescence polarization. AID 720586. 2% of 640 active. AC35, µM (titrated, usually from 68 µM), without a hit: at the highest dose activity change, negative = DNA binding. shares compounds with EWS-Fli block;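 active = fitted curve reaches a 35% signal fall AC35 below twice the sample's top valid tested dose, actives reach about 48 µM in these data; inactive = the rest, including activity in the rising direction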;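 also: lower polarization ratio signals compound binding to DNA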
The depositor's hits bear a star; ? = inconclusive; . = no result given; [ ] = remark or other dose. Rows were chosen to be rich in hits. Some 2.1% of all compounds tested hit in one or more screens of this group.

SMILES	GSIS activator	PGC1a acetyl inh	MLL AF4-AF9 inh	EWS-Fli block	PAX8 inh HTS	XiGFP reactiv	DNA binding
C[C@@H]1CCCCO[C@H](CN(C)S(=O)(=O)c2ccccc2)[C@H](C)CN([C@H](C)CO)C(=O)c2cc(NC(=O)Nc3ccc(C(F)(F)F)cc3)ccc2O1	31	3	-1	4	52	0	.
COc1ccc(C(=O)Nc2cccc(C(=O)N/N=C/c3ccc(OC)cc3OC)c2)cc1	4	.	3	54*	40	0	8%
CC(C)[C@H](C)NC(=O)N(C)C[C@H]1OCc2ccccc2-c2ccccc2C(=O)N([C@@H](C)CO)C[C@H]1C	11	.	.	.	.	-1	.
Cc1ccc(OCCNC(=O)c2cccc(S(=O)(=O)NCc3ccccc3)c2)cc1	-23	-3	6	56*	24	0	-11%
CC(=O)N(C)C[C@@H]1Oc2ncc(C#Cc3ccccc3F)cc2C(=O)N([C@@H](C)CO)C[C@@H]1C	-3	2	-3	-15	.	0	.
C[C@@H]1CN([C@H](C)CO)C(=O)c2cc(C#CCc3ccccc3)cnc2O[C@@H]1CN(C)Cc1cccc(F)c1	-27	-17	8	56*	.	-1	-7%
Cc1c(CCOC(=O)CC23CC4CC(CC(C)(C4)C2)C3)sc[n+]1CC(=O)c1ccccc1	70	.	27*	76*	-7	0	-4%
COC(=O)C[C@@H]1CC[C@@H]2[C@@H](COc3ccc(NC(=O)Nc4ccccc4C)cc3C(=O)N2C)O1	1	-5	2	66*	13	0	-13%
O=C(N/N=C\c1c(O)ccc2ccccc12)c1ccc(O)cc1	4	2	-4	-13	?	0	.
CCOc1ccc(/C=C2\CCc3ccccc3C2=O)cc1	4	.	1	70*	-24	0	-7%
COC(=O)C(CC#Cc1ccc2c(c1)[C@]1(C(=O)N2)[C@H](C(=O)N2CCN(c3ncccn3)CC2)[C@H]2C(=O)O[C@H](c3ccccc3)[C@H](c3ccccc3)N2[C@@H]1c1ccc(OCCO)cc1)C(=O)OC	.	.	1	?	14	.	.
CCNC(=O)c1cccc(S(=O)(=O)N2CCCCCC2)c1	-2	.	4	67*	-12	0	-20%
O=C(O)c1cccc(N/N=C/c2cccs2)c1	9	.	-100	85*	100*	0	-1%
O=C(O)C[C@H]1C[C@@H]2c3cc(NS(=O)(=O)c4ccc(F)cc4)ccc3O[C@@H]2[C@@H](CO)O1	30	2	-4	-3	-6	0	.
C[C@H]1CN([C@@H](C)CO)C(=O)c2c(c3ccccc3n2C)-c2ccccc2CO[C@@H]1CN(C)C(=O)[C@@H](Cc1ccccc1)N(C)C	3	-1	24	-42	-2	0	.
C[C@H]1CN([C@@H](C)CO)C(=O)c2cc(NS(C)(=O)=O)ccc2O[C@H]1CN(C)CC1CCCCC1	15	8	-29	-3	-4	0	.
COC(=O)C[C@H]1CC[C@@H](NC(=O)Nc2ccc(C(F)(F)F)cc2)[C@H](CO)O1	-11	-7	0	69*	4	0	-17%
CNC[C@H]1Oc2c(NC(=O)NC(C)C)cccc2C(=O)N(C)C[C@H]1C	12	.	.	.	.	0	.
C(=Cc1c[nH]c2ccccc12)c1nccc2ccccc12	5	2	5	22	-2	0	.
O=C(C[C@H]1C=C[C@@H](NC(=O)Nc2cccc(F)c2)[C@@H](CO)O1)NCC1CC1	-2	6	-2	0	-10	0	.
C=CCN=c1scc(-c2ccco2)n1/N=C/c1ccc(O)c(O)c1O	0	.	-1	-42	11	0	.
CCS(=O)(=O)N1Cc2ccccc2CC1C(=O)Nc1ncc(C)s1 (centres undefined)	-4	.	0	-95	-13	0	.
COCCOC(=O)N1C(=O)[C@@]2(c3cc(C#CCC(C(=O)OC)C(=O)OC)ccc31)[C@H](c1ccccc1OCCO)N1[C@H](c3ccccc3)[C@H](c3ccccc3)OC(=O)[C@H]1[C@@H]2C(=O)N1CCN(c2ncccn2)CC1	.	.	-3	61*	14	.	1%
O=S(=O)(N[C@@H]1CC[C@@H](CCn2cc(-c3ccccc3F)nn2)O[C@H]1CO)c1ccc(Cl)cc1	-26	-20	2	0	28	-1	.
CCCCNC(=O)C(c1ccc(OCC(=O)OC)c(C(=O)OC)c1)N(CCOC)C(=O)CCCCCN1C(=O)NC(c2ccc(-c3ccccc3)cc2)C(C(=O)OCc2ccccc2)=C1C (centres undefined)	1	.	1	59*	37	0	-4%
SMILES	GSIS activator	PGC1a acetyl inh	MLL AF4-AF9 inh	EWS-Fli block	PAX8 inh HTS	XiGFP reactiv	DNA binding
O=C(O)c1ccc(N/N=C/c2ccc(OC(=O)c3cccc(Cl)c3)cc2)cc1	-9	1	4	64*	86*	2	4%
OC[C@H]1Nc2ccc(C#Cc3ccc(F)cc3)cc2[C@H]2[C@@H]1CCN2Cc1nccs1	6	-2	.	-13	-23	0	.
CC(=O)N(C)C[C@@H]1Oc2ccc(NC(=O)NC(C)C)cc2CC(=O)N(C)C[C@H]1C	9	.	.	.	.	0	.
CCc1ccc(S(=O)(=O)c2ccc(-n3nc(C)cc3N)cc2)cc1	11	.	-3	53*	12	0	-3%
COc1ccc(C(=O)OCC(=O)Nc2ccc(Cl)c(C(F)(F)F)c2)c(OC)c1OC	-21	.	-1	73*	-7	0	6%
Cc1nn(-c2ccc(F)cc2)c2nc(N)c(C#N)c(-c3ccc(O)c(O)c3)c12	-6	-9	5	57*	52	0	3%
O=C1N[C@@H](c2ccccc2)COCc2cn(nn2)CC[C@@H](Cc2ccc(C(F)(F)F)cc2)C(=O)N[C@@H](c2ccccc2)COCc2cn(nn2)CC[C@H]1Cc1ccc(C(F)(F)F)cc1	-38	.	.	.	.	0	.
COc1ccc([C@H]2CC(=O)C=C(c3cc(C)ccc3F)C2)cc1	6	.	-39	2	8	0	.
CCc1cnc(N2[C@H](C#N)[C@H](c3ccc(C#Cc4ccccc4F)cc3)[C@H]2CO)s1	0	-38	-2	53*	49	0	-6%
C[C@H](CO)N1C[C@H](C)[C@@H](CN(C)Cc2ccc(Oc3ccccc3)cc2)Oc2ccc(NS(=O)(=O)c3ccc(Cl)cc3)cc2CC1=O	-6	1	4	57*	101*	-1	-4%
Cc1ccc(Cc2c(-c3ccco3)nc3c(C)cc(Br)cn23)cc1	.	7	2	54*	34	0	13%
C[C@H]1CN([C@@H](C)CO)S(=O)(=O)c2ccc(C3=CCCCC3)cc2O[C@@H]1CN(C)Cc1ccncc1	0	-27	11	30	.	0	.
COc1ccc(CC(=O)OCC(=O)c2ccc(OC)cc2)cc1	8	.	.	.	7	1	.
COC(=O)CSC1=C(C#N)C(c2ccc(Cl)cc2)C(C(=O)OC)C(=O)N1 (centres undefined)	.	-27	.	.	.	.	.
O=c1cc(-c2ccccc2)oc2ccc3ccccc3c12	9	-1	-2	81*	91*	1	13%
O=C(C[C@H]1CC[C@@H]2[C@H](COC[C@@H](O)CN2Cc2ccc(C(F)(F)F)cc2)O1)NCCc1ccccc1	-24	-2	1	.	.	0	.
Cc1ccc(C(=O)NCC(=O)Nc2cc(C)ccn2)cc1	-6	3	-17	-77	-81	0	.
